Source: the EternaBench riboswitch data

Test system: MS2 coat protein
Assay: apparent Kd, MS2 coat protein; higher = weaker binding; RNA-MaP array; FMN 200 µM where present
Outline: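 Two titrations, one without ligand and one with constant ligand, were run with SNAP-549-labelled MS2 coat protein from 0.7 or 1.5 nM, doubling to 3 µM. The targets were designs transcribed by stalled E. coli RNA polymerase on Illumina sequencing-chip clusters, in 100 mM Tris-HCl pH 7.5, 80 mM KCl, 4 mM MgCl2, BSA, DTT, yeast tRNA and Tween-20. The apparent Kd is the median of filtered per-cluster binding-curve fits, with green signal normalised to red-channel RNA signal and control-cluster median Fmax.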

[1] = designed as: OFF switch for flavin mononucleotide, no ligand
[2] = ligand present: flavin mononucleotide, designed as: OFF switch for flavin mononucleotide
[3] = designed as: ON switch for flavin mononucleotide, no ligand
[4] = ligand present: flavin mononucleotide, designed as: ON switch for flavin mononucleotide

Sequence	apparent Kd [1]	apparent Kd [2]	apparent Kd [3]	apparent Kd [4]
CAGCUGAAAGUCAGGAUAUCUAGAGCUGCGGCUCUAGAGAAGGGACAUGAGGAUCACCCAUGUGAUCACAGCUG	1440 nM	150 nM	–	–
CAGGAAAUAGAGGAUAUAGGAGUCGAUAGACUCCUAGAAGGCUAUACAUGAGGAUCACCCAUGUGUCCUACCUG	16.7 nM	43 nM	–	–
CAGGAUAGAGGAUAUACAUAGAUACAGGUUCAUGUAAUCCUACAUGAGGAUCACCCAUGUAGAAGGCUAUCCUG	15 nM	43.3 nM	–	–
CAGGCGGAGUCAGGAUAUGCACGGUGGACCCAUAACAUGAGGAUCACCCAUGUUACUACGCCUCAGCAGAAGGGACAACCUCCU	–	–	28.7 nM	6.21 nM
CAGGUAUAAGGAUAUACAUAGAUACAGACACAUGUUCAAGUACAUGAGGAUCACCCAUGUAGAAGGUAUAUAUG	28.8 nM	25.6 nM	–	–
CAGGUGUUAGGAUAUCGGAGAUUGAGGCAGACGGGAAUAUUCGAGAAGGAACAUGAGGAUCACCCAUGUAGUAG	24.5 nM	28.9 nM	–	–
CAGUACAUGUUAGGAUAUGAUUCGGUACAGCGAUCAGAAGGAACAUGAGGAUCACCCAUGUGACCCACGAUUUGCAAACUAAGA	8.43 nM	17.8 nM	–	–
CAGUACUGAGGAUAUACAUGAGGAUCACCCAUGUGAACCAGCUAGGAAACUAGCAAAGGUAGAAGGCAGUACUG	21.3 nM	259 nM	–	–
CAGUACUGAGGAUAUACAUGAGGAUCACCCAUGUGUUCCAGCUAGGAAACGAGCAAAAGUAGAAGGCAGUACUG	21.9 nM	282 nM	–	–
CAGUACUGAGGAUAUACAUGAGGAUCACCCAUGUGUUCCAGCUAGGAAACUAGCAAGAGUAGAAGGCAGUACUG	23.7 nM	459 nM	–	–
CAGUACUGAGGAUAUACAUGAGGAUCACCCAUGUGUUCCAGCUAGGAAACUAGCAAUUGUAGAAGGCAGUACUG	59.2 nM	428 nM	–	–
CAGUACUGAGGAUAUACAUGAGGAUCACCCAUGUGUUCCAGCUAGGAAACUAGGAAAAGUAGAAGGCAGUACUG	22.1 nM	261 nM	–	–
CAGUACUGAGGAUAUACAUGAGGAUCACCCAUGUGUUCCUUGUAGGAUAUGCGCAAAAGUAGAAGGCAGAAGGACAUGUGCCUA	7.48 nM	6.45 nM	–	–
CAGUACUGUCGAGAGGAUAUGCGGUGAUGGACAUGAGGAUCACCCAUGUUAGCGACAGCAUCACGGCAGAAGGCUCUACUGCUGC	–	–	47.9 nM	17.2 nM
CAGUAGAUCCGAGGAUAUACAAUCCGGAAACGGUACAUGAGGAUCACCCAUGUAGAAGGCGGAUCUACAGGUACUAAAGUACCC	5.99 nM	7.8 nM	–	–
CAGUCUACAGGAUAUACAUGAGGAUCACCCAUGUGUAUCAACCUUCUGUAAUCCACAUGUAGAAGGGUAGACUG	14.8 nM	13.5 nM	–	–
CAGUCUACAGGAUAUACAUGAGGAUCACCCAUGUGUAUUCACUUUCAGUAGUCCAUAUGUAGAAGGGUAGACUG	15.9 nM	22.5 nM	–	–
CAGUGCAUUGAGAAGGGACACCGGGAUCCCAACUUCUCUCAUAACGGACAUGAGGAUCACCCAUGUCAGGAUAUCAACGUUUAG	23.1 nM	16.7 nM	–	–
CAUAACUUUUCUCAUGUAAACAUGAGGAUCACCCAUGUAAUGAGAAGGAGGAGGCAGAGAGAAUCCUAGGAUAUCAGAAUUGUU	6.77 nM	6.43 nM	–	–

Sequence	apparent Kd [1]	apparent Kd [2]	apparent Kd [3]	apparent Kd [4]
CAUACACAUGAGGAUCACCCAUGUGAGGAUAUGCGUACGUUGUCCGUAGGCGACGUGCGCAGAAGGCGCGUGAG	60.1 nM	67.6 nM	–	–
CAUAUCGUAACAGGAUAUAUGAGUCCUACAUGAGGAUCACCCAUGUAGGUGAUCUAACGAGAUUAGUAGAAGGGUUACGAUAUG	–	–	16.6 nM	8.68 nM
CAUAUCGUAAGAGGAUAUAUGAGUCCUACAUGAGGAUCACCCAUGUAGGUGAUCUAACGAGAUUAGUAGAAGGCUUACGAUAUG	–	–	16.2 nM	7.62 nM
CAUAUGGGAGGAUAUGCAUAGAUAAAGAAACAUGUUCAACCACAUGAGGAUCACCCAUGUAGAAGGCCCAUAUG	29.6 nM	162 nM	–	–
CAUAUGUCAGGAUAUUAUCUCAAGGUAUUCGUUACUAACGAUAAGAAGGGACAUGAGGAUCACCCAUGUGCCGC	18.4 nM	24.2 nM	–	–
CAUCUGUGAGGAUAUGGUGAGUAGUGCCUGAGCGCUGCUCACCAGAAGGCACAUGAGGAUCACCCAUGUAUGAC	48.4 nM	188 nM	–	–
CAUGAUCAUGUAGGAUAUAUACUGGAAUACAGUAUAGAAGGACAUGAGGAUCACCCAUGUUAUGUGCCUCCAAGUAAGAUCAUG	18.5 nM	24.7 nM	–	–
CAUGUCCUCACAGGAUAUGCUGGACUUUGUCCAGCAGAAGGGUGAACAUGAGGAUCACCCAUGUAAUGGACAUGUAUAUUUAAU	–	–	801 nM	50.9 nM
CAUGUCUGAGGAUAUCGUUAUUUGUACAUGAGGAUCACCCAUGUCCUAUUUAUUAUAUUUCGAGAAGGCAGUGUAU	16.9 nM	18.2 nM	–	–
CAUGUGUAAGGAUAUGACAAUGGUAUCUUCGGAUACCAUUGUCAGAAGGUACAUGAGGAUCACCCAUGUAGAUC	55 nM	240 nM	–	–
CAUUAAUUCAUUAUAGUAAUUUUACAGGAUAUGUAACAUGAGGAUCACCCAUGUAUUCUUGGUUAACAGAAGGGUAUUACUUGU	19.3 nM	29.7 nM	–	–
CAUUAUGUUGAGGAUAUGCACCGGCUCACUGACGCAGAAGGCGACACAUGAGGAUCACCCAUGUCAGUUCGCGA	15.5 nM	15.8 nM	–	–
CAUUAUUAUCGAGGAUAUCCUAUUGAAAUUCUGGGAGAAGGCGGACUCAACAUGAGGAUCACCCAUGUGAGACGGAUGCUAGGG	20.2 nM	15.8 nM	–	–
CAUUGCGAAGGAUAUACAUGAGGAUCACCCAUGUGUUUCCUCACGCACGGGAGUAGCGGUAGAAGGUCGCAGAA	14.7 nM	29.4 nM	–	–
CCACGUCAGAUUAACAUGAGGAUCACCCAUGUCUUUUGACAUGAGGAUAUGGAUCCUAAUUGGAUCCAGAAGGCAUGGACGUGG	–	–	963 nM	96.9 nM
CCAGAAUAGAAGGAUAUCGUGCUAUAGAGCGGAUGAGAAGGUCUGACAUGAGGAUCACCCAUGUGCACUUCAUG	103 nM	320 nM	–	–
CCAGACGUAGGAUAUACAUUUGGGUAAUCCCGCGGAUAAUUACAUGAGGAUCACCCAUGUAGAAGGGCGGUAAA	38.7 nM	28 nM	–	–
CCAGCAAAUGUAAGGAUAUGCUGGUCCUUGGAUCAGCAGAAGGUACAUGAGGAUCACCCAUGUCGUGGAGCUGG	29.4 nM	160 nM	–	–
CCAUAAAAGAUCCAAAAUUACAACAUGAGGAUCACCCAUGUGCAGGAUAUCGUGCCAGUGAAGUACGAGAAGGGCAGACACUGC	450 nM	487 nM	–	–

Sequence	apparent Kd [1]	apparent Kd [2]	apparent Kd [3]	apparent Kd [4]
CCAUGCAUAGCGAUAUGAUCGAGAGAUCAUGUCGCUAAAUUUAGAAGGACAUGAGGAUCACCCAUGUAGGAUAUGGGAGCAUGG	–	–	11.7 nM	8.26 nM
CCAUGCAUAGCGAUAUGAUCGAGAGAUCAUGUCGCUAAAUUUAGAAGGACAUGAGGAUCACCCAUGUAGGAUAUGGGAGCAUGU	–	–	222 nM	49.7 nM
CCAUGUUAGCAGGAUAUGCUAUUAAUCUUUUAUGCAGAAGGGCUUACAUGAGGAUCACCCAUGUAUUAAGUCAA	14.1 nM	47.8 nM	–	–
CCAUUUCUGUAAGGAUAUAUAAACAUGACGAUACAUGAGGAUCACCCAUGUGUAGAAGGUACAAAUACAUAUAAUACAAUGCUC	13.1 nM	11.7 nM	–	–
CCCAAACUUGGGCUUGGUGGUGCAUAGGAUAUGCUUGAACAUGAGGAUCACCCAUGUGCAACUGUGCAGAAGGGUGCAGGGCCU	–	–	12.7 nM	8.31 nM
CCCAACGUAACGCCACGUUGAGAGCAGGAUAUUCCGCCGUGAUCUACAUGAGGAUCACCCAUGUGGAAGAAGGGCUACACAAAA	16.3 nM	146 nM	–	–
CCCAGUUAGGAAGGAUAUUGUACAUGAGGAUCACCCAUGUAAUAAAUGAGGAUCUCGGAUGUAUACAAGAAGGUCCGGAUAGGC	71.6 nM	136 nM	–	–
CCCAUCGCAUGAGGAUAUGCUCCGGUUUCCGGAGCAGAAGGCAUGUCAUAAGACAUGAGGAUCACCCAUGUAGUUAAGAUGGGA	–	–	529 nM	30.4 nM
CCCAUCGCAUGAGGAUAUGGUCAGGUUUCCUGACCAGAAGGCAUGUCAUAAGACAUGAGGAUCACCCAUGUAGUUAAGAUGGGA	–	–	672 nM	47.5 nM
CCCGAGGAAGGAUAUACAUGAGGAUCACCCAUGUGCGUUGGGACUGGCGUAGUCUUCAGUAGAAGGUCCGCGCC	18.5 nM	17.5 nM	–	–
CCCGCGAUGUCAGGAUAUAGUCGGAGGUGCAGACUAGAAGGGACAUGAGGAUCACCCAUGUGCGUAAACAUUUGAAACCCAGGU	16.5 nM	33.1 nM	–	–
CCCGCGAUGUCAGGAUAUAGUCGGAGGUGCAGACUAGAAGGGACAUGAGGAUCACCCAUGUGCGUGAACAUUUGAAACCCGGGU	40.4 nM	153 nM	–	–
CCCUAGAUCCGAGGAUAUACAAUCCGGAAACGGUACAUGAGGAUCACCCAUGUAGAAGGCGGAUCUACAGGUACUAAAGUACCC	7.3 nM	9.22 nM	–	–
CCCUCACAUGAGGAUCACCCAUGUCAGGAUAUCUCACAUCAGCCUUAGGCCGAUGUCUAGAGAAGGGACGUAUC	22.7 nM	30.3 nM	–	–
CCCUCACAUGAGGAUCACCCAUGUCCUAGCAGGUCAGGAUAUAGCCCGCAUCCGCUGCGGCUAGAAGGGACAGCUG	–	–	244 nM	105 nM
CCCUCACAUGAGGAUCACCCAUGUUAGGAUAUCUACCAGGAGCCUAAAAUGGCCCAACGGAGAAGGAACGUGCA	19.8 nM	18.6 nM	–	–
CCCUCACCAGUCAGGAUAUCUUGUGCGAAAAUGCUAGAGAAGGGACAUGAGGAUCACCCAUGUGCCUGCAAGGA	17.1 nM	17.9 nM	–	–
CCCUCGGCGUGUAGAUACAUACAUGAGGAUCACCCAUGUGAGAAGGAUAUGCACGCGUGCUGCCGGCAGAAGGUCUAGAUGGUG	25.4 nM	29.8 nM	–	–
